This passage reports IC50 and inhibition results from ChEMBL document CHEMBL1123606, “1,3-Diarylpyrazolo[4,5-c]- and -[5,4-c]quinolin-4-ones. 4. Synthesis and specific inhibition of benzodiazepine receptor binding” (J Med Chem, 1987).

Assay [1] is described as follows: Displacement of 3[H]Flunitrazepam from GABA-A central benzodiazepine receptor of bovine brain membranes. It counts as cell membranes, Bos taurus. Put shortly:
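Bovine brain membranes (0.4–0.5 mg protein) were incubated in triplicate with 0.6 nM [3H]flunitrazepam in 50 mM Tris-HCl at 0 °C for 90 min. Displacers were added in ethanol, at seven concentrations each. Nonspecific binding was defined with 10 μM diazepam. Samples were diluted with cold buffer, filtered on glass fibre and counted by scintillation. IC50 was taken from log-probit analysis; values are means ± SEM of seven determinations.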

Assay [2] is filed under the species Bos taurus. Put plainly: Displacement of 3[H]Flunitrazepam from GABA-A central benzodiazepine receptor of bovine brain membranes at 34 uM. It counts as cell membranes. Put shortly:
(§1)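 A single-concentration screen against specific [3H]flunitrazepam (0.6 nM) binding to bovine brain membranes (0.4–0.5 mg protein). Incubation was in 50 mM Tris-HCl at 0 °C for 90 min, with compounds added in ethanol. Diazepam at 10 μM defined nonspecific binding. Bound ligand was collected by rapid glass-fibre filtration and counted by scintillation. Percent inhibition is given as means ± SEM of five determinations.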

For assay [3], the species on record is Bos taurus. As to the kind of experiment: Displacement of 3[H]Flunitrazepam from GABA-A central benzodiazepine receptor of bovine brain membranes at 3.4 uM. Format: cell membranes. Put shortly:
as §1

Molecules are shown by their SMILES.

As a reminder, the IC50 is the midpoint of a concentration-inhibition curve. On to `Oc1nc2ccccc2c2c1c(-c1ccccc1)nn2-c1cccc(Cl)c1`, for which the IC50 in assay [1] stood at 3 µM. `Oc1nc2ccccc2c2c1c(-c1ccccc1)nn2-c1cccc(Br)c1` registered an IC50 in assay [1] of 1.5 µM. For `O=C1C2C=Nc3ccccc3C2=NN1c1ccccc1` (stereo not given) [CGS-8216], in assay [1], the IC50 came out at 0.0004 µM. Against the preceding compound, the IC50 is about 3800-fold lower.

In turn, `Oc1nc2ccccc2c2c1c(-c1ccccc1)nn2-c1ccc(Cl)cc1` came in with an IC50 in assay [1] of 30 µM. Compound `CN1C(=O)CN=C(c2ccccc2)c2cc(Cl)ccc21` [DIAZEPAM] showed an IC50 in assay [1] of 2.5e-05 µM. As usually defined, the inhibition is the relative decrease from the control value, in per cent. The low end stands for a weak effect, the high end for a strong effect. As for `Oc1nc2ccccc2c2c(-c3ccccc3)nn(-c3cccc(Cl)c3)c12`, in the assay listed under Bos taurus [2], the inhibition was 8%. Consider `COc1ccc(-n2nc3c4ccccc4[nH]cc-3c2=O)cc1`, for which, in assay [1], the IC50 is 0.0001 µM. The same measure, in the same setting: next, `Cn1c(=O)c2c(-c3ccccc3)nn(-c3cccc(Br)c3)c2c2ccccc21`: 0.1 µM.

Compound `Cc1cccc(-n2nc(-c3ccccc3)c3c(O)nc4ccccc4c32)c1` came in with an IC50 in assay [1] of 3 µM.

`Cc1ccc(-n2nc(-c3ccccc3)c3c(O)nc4ccccc4c32)cc1` yielded an IC50 in assay [1] of 39 µM. Same read-out and setting: in the case of `Oc1nc2ccccc2c2c1c(-c1ccccc1)nn2-c1ccccc1` it was 21 µM. The same measure, in the same setting: next, `Cn1c(=O)c2c(-c3ccccc3)nn(-c3ccccc3)c2c2ccccc21`: 3.1 µM.

In the assay filed under Bos taurus [3], `Cn1c(=O)c2c(c(-c3ccccc3)nn2-c2ccccc2)c2ccccc21` registered an inhibition of 21%.

`Cn1c(=O)c2c(-c3ccccc3)nn(-c3ccc(Cl)cc3)c2c2ccccc21` returned an IC50 in assay [1] of 1.16 µM. This counts as single-digit micromolar. In turn, `Oc1nc2ccccc2c2c(-c3ccccc3)nn(-c3ccccc3)c12` gave an inhibition in the assay listed under Bos taurus [2] of 10%. Turning to `Cn1c(=O)c2c(-c3ccccc3)nn(-c3cccc(Cl)c3)c2c2ccccc21`, in assay [1], the IC50 was determined as 0.07 µM.

Turning to `O=C1C2C=Nc3ccccc3C2=NN1c1ccc(Cl)cc1` (stereo not given) [CGS-9896], the IC50 in assay [1] worked out at 0.0006 µM. Against the preceding compound, the IC50 is about 120-fold lower.

Turning to `CNC1=Nc2ccc(Cl)cc2C(c2ccccc2)=[N+]([O-])C1` [CHLORDIAZEPOXIDE], the IC50 in assay [1] is 0.00079 µM.

Compound `Cc1cccc(-n2nc(-c3ccccc3)c3c(=O)n(C)c4ccccc4c32)c1` displayed an IC50 in assay [1] of 0.09 µM. This IC50 is about 110-fold higher than that of the compound before.

In assay [1], `Cc1ccc(-n2nc(-c3ccccc3)c3c(=O)n(C)c4ccccc4c32)cc1` came in with an IC50 of 1.1 µM.
